Screening data (PubChem BioAssay)
ARNT-TACC3 inh = disruptors of human ARNT/TACC3 interaction. Q9Y6A5. inhibition, % at 9.99 µM. AlphaScreen His-ARNT PAS-B/GST-TACC3 binding, luminescence; TACC3 fragment carries E629A point mutation. actives 0.66% (n = 390,000). AID 623870;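 active = mean inhibition of replicates at least 50% and at least half of replicates each reaching 50%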;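 also: 0% = complete ARNT plus TACC3 wells and 100% = ARNT alone without TACC3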
FN deposit inh = fibronectin deposition inhibition; AH1F fibroblasts, Alexa488-fibronectin deposition fluorescence, overnight; inhibition, % at 12.6 µM; actives 0.086% (n = 350,000);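 active = mean inhibition across replicates of 30% or more, regardless of how many single replicates reach that level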;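 also: positive control wells lacked labelled fibronectin entirely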
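Test system: AH1F fibroblast monolayer depositing Alexa488-labelled fibronectin into matrix. Input: 10000 cells per well. Technique: fluorescence, ex 485 nm, em 525 nm. Buffer or medium: DMEM plus 2% serum, read in PBS. Timing: 1 h cell adhesion before compound, then overnight fibronectin incubation. Compound: single dose, pinned. Read-out basis: inhibition from reduced deposited-fibronectin fluorescence.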
Xi reactivation = X-chromosome reactivation activator. actives 0.055% (n = 360,000). activation, % at 7.58 µM. XiGFP mouse fibroblasts, % GFP-positive cells imaging, 3 d; cells co-treated with 5-aza-dC sensitizer; scaled so ellipticine positive control = 100%;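 active = mean normalized replicate activation at least 10% and every replicate at or above 10%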;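 also: 0% = median of on-plate neutral control wells and 100% = ellipticine 6 µM median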
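Material: XiGFP fibroblasts, SV40-immortalized. Buffer or medium: DMEM plus 5-aza-dC sensitizer. Compound: single concentration per compound, delivered by pin transfer. Times: 3 days compound exposure. Controls: ellipticine 6 µM.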
FGF22 binding = binders of recombinant human FGF22 by thermal shift. SYPRO orange fluorescence; percent of sucrose octasulfate shift, DMSO zero. activity (Tm shift, normalised), % at 9.99 µM. actives 1.5% (n = 340,000);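 active = mean Tm shift, scaled 0 neutral to 100 positive control, at about 1.3% or above, every replicate too, limit read from the data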
Target sequence (Q9HCT0 whole entry, looked up): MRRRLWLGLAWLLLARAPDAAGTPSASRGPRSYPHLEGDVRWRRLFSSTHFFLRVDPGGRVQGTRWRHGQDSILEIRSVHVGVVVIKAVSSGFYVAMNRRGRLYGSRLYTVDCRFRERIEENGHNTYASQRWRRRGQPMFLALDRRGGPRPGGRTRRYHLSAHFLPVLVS
DENV2 CPE rescue = inhibitors of DENV2 cytopathic effect; DENV2-infected cells, cytopathic effect rescue, plate reader; CPE inhibition, % at 9.99 µM; actives 1.7% (n = 350,000); AID 651640; in the data active = CPE inhibition above about 20%, passing the limit was not always enough; tested in BHK-21 cells;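 also: 0% = median of neutral control wells and 100% = median of positive control wells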
SIRT5 inh = blocks human SIRT5 desuccinylation of peptide; Q9NXA8; Purified SirT5, succinyl-peptide AMC, trypsin-coupled fluorescence; inhibition, % at 15 µM; actives 1.1% (n = 330,000); AID 652115; in the data active = inhibition above about 15%
* hit, by the source's call; u = inconclusive; x = no result shown. Most compounds without a hit are left out; they make up all but 3.8% or so of the library.

SMILES	ARNT-TACC3 inh	FN deposit inh	Xi reactivation	FGF22 binding	DENV2 CPE rescue	SIRT5 inh
CC(=O)N1[C@@H]2c3ccc(/C=C/c4ccccc4)c(=O)n3C[C@H]1[C@H](CO)[C@H]2C(=O)NCC1CC1	-4	x	0	0	-5	-131
CCN1CCN(CC(=O)Nc2nc3ccccc3s2)CC1	-12	-5	0	0	3	1
CC(=O)N1[C@@H]2c3ccc(-c4ccccc4)c(=O)n3C[C@@H]2[C@@H](CO)[C@@H]1C(=O)NC1CCC1	-6	x	0	0	2	-27
Cc1sc2nc(CN3CCCC3)nc(N3CCC(C(N)=O)CC3)c2c1C	3	x	x	x	x	x
CO[C@H]1CN(C)C(=O)c2cc(NC(=O)Nc3cccc(F)c3)ccc2OC[C@@H](C)N(C(=O)C2CC2)C[C@@H]1C	-3	14	0	x	x	x
COc1ccccc1CN(C)C(=O)c1cccc(S(=O)(=O)N2CCCc3ccccc32)c1	-20	1	0	0	81*	0
COC(=O)C[C@@H]1CC[C@@H]2[C@@H](COc3ccc(NC(=O)c4ccccc4)cc3C(=O)N2C)O1	-17	-3	0	0	9	0
COc1ccc(CCNC(=O)CSc2nn3c(=O)c(C)nnc3s2)cc1OC	17	x	0	0	-7	-1
COc1ccc([N+](=O)[O-])cc1NC(=O)/C=C/C(=O)O	1	6	1	0	66*	0
CC(C)(Cc1cccc(CC(C)(C)C(=O)O)c1)C(=O)O	-32	1	0	17*	12	2
CCCC(=O)Nc1ccc2c(c1)OC[C@H](C)N(Cc1ccccc1)C[C@H](C)[C@@H](OC)CN(C)C2=O	x	1	0	0	32*	0
CCCC#Cc1ccc2c(c1)O[C@H](CN(C)C(=O)Nc1ccc(OC)cc1)[C@@H](C)CN([C@@H](C)CO)S2(=O)=O	7	x	0	-1	u	18*
COc1ccc(-c2oc3ccc(-c4cc(OC)c(OC)c(OC)c4)cc3c2-c2ccc(OC)cc2)cc1	x	-5	0	0	12	x
Cc1ccc(S(=O)(=O)NCCC(=O)Nc2ccc(Cl)c(Cl)c2)cc1	-9	-3	0	x	x	x
COc1ccc(NC(=O)N(C)C[C@@H]2Oc3cc(C#CCN(C)C)ccc3S(=O)(=O)N([C@H](C)CO)C[C@@H]2C)cc1	-5	5	-1	0	-6	0
CCN(CC)c1ccc(/C=N/N2C(=O)c3ccccc3C2=O)c(O)c1	-12	-2	0	0	42*	3
COc1cccc(NC(=O)N2[C@H](CO)[C@H](c3ccccc3)[C@@H]2CNC(C)C)c1	8	0	0	0	-4	0
COc1ccc2[nH]c(=O)c(CN(Cc3ccccc3)C(=S)NCC3CCCO3)cc2c1 (stereo not given)	5	4	0	44*	x	-3
Cc1ccc(S(=O)(=O)NCC(=O)OCc2cc(=O)oc3cc(C)ccc23)cc1	-5	-2	1	0	-4	-1
CNC[C@@H]1Oc2ccc(NS(=O)(=O)c3ccc(F)cc3)cc2C(=O)N([C@H](C)CO)C[C@@H]1C	2	x	-1	0	53*	-6
COc1ccc(C)cc1NC(=O)Cc1c(C(=O)O)n(C)c2ccccc12	0	5	0	1	-6	0
COc1ccc2c3c(n(C)c2c1)[C@H](CO)N(C(=O)C1CCOCC1)CC31CCN(C(=O)c2ccncc2)CC1	x	-2	0	x	x	x
C[C@@H]1CN([C@@H](C)CO)C(=O)Cc2cc(NC(=O)CCCCCC(=O)Nc3ccccc3N)ccc2O[C@@H]1CN(C)Cc1ccc(-c2ccccc2)cc1	-8	x	0	0	13	-2
C[C@H](CO)N1C[C@H](C)[C@@H](CN(C)Cc2ccc(Cl)c(Cl)c2)Oc2c(NC(=O)CCC(F)(F)F)cccc2C1=O	-3	-7	0	0	22*	x
